Assay results: ChEMBL document CHEMBL3627666, “5-Lipoxygenase inhibitors suppress RANKL-induced osteoclast formation via NFATc1 expression” (Bioorg Med Chem, 2015)
pIC50: −log10 of the molar value. The source made the active and inactive calls. No cut-off for these calls is given here.

What was measured:
[1] = biological target: T1, Polyunsaturated fatty acid 5-lipoxygenase (Mus musculus, UniProt P48999); test: Inhibition of 5-LO in mouse BMMC cells assessed as formation of LTC4 after 30 mins by enzyme immunoassay
T1 sequence (P48999 whole entry): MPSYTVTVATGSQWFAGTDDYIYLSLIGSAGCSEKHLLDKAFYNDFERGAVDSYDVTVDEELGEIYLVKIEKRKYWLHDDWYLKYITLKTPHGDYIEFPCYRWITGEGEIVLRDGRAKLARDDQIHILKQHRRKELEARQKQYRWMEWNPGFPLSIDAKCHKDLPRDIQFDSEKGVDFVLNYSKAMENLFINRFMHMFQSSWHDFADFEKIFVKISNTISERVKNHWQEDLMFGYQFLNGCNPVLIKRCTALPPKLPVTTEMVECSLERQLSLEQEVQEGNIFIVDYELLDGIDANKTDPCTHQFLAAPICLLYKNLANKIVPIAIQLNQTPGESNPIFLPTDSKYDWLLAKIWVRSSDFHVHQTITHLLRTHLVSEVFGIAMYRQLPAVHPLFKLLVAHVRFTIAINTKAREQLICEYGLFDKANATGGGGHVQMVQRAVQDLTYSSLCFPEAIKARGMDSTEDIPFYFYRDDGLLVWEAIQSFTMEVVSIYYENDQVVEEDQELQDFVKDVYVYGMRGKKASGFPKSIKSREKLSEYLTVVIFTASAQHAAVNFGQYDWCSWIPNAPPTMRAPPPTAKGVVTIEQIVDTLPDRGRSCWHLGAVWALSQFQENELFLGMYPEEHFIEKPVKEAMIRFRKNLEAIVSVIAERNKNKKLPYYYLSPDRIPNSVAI

[2] = Cytotoxicity against mouse BMM cells assessed as cell survival after 4 days by MTT assay; assay type: cell-based; details: bmmc, 96 h
Method in brief: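 BMMs were kept in α-MEM with M-CSF (30 ng/mL) with or without compound (10 µM) for 4 days. MTT was added for 5 h in the dark, then 10% SDS in 0.01 M HCl was added overnight. Absorbance was read at 570 nm. Mean ± SD, three independent experiments.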

[3] = biological target: T2, Tumor necrosis factor ligand superfamily member 11 (Mus musculus) (UniProt O35235); details: BMM, 10 uM
T2 sequence (whole entry): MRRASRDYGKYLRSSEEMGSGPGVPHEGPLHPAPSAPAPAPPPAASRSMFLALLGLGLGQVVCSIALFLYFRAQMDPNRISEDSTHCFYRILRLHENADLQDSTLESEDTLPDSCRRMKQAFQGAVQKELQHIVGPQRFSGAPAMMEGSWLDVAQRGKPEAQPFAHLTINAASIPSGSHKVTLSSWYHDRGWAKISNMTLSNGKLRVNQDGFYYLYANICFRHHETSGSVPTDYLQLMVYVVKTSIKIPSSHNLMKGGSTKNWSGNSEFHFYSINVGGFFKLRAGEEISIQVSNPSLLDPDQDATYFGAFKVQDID

[4] = biological target: T2, Tumor necrosis factor ligand superfamily member 11 (Mus musculus); details: BMM, 10 uM; remark: listed apart in the source
[5] = biological target: T2, Tumor necrosis factor ligand superfamily member 11 (Mus musculus); details: BMM, 10 uM; remark: listed apart in the source
[6] = biological target: T2, Tumor necrosis factor ligand superfamily member 11 (Mus musculus); details: BMMC, 10 uM
[7] = tested on: BMMC; test: Antiosteoclast activity in mouse BMM cells assessed as reduction of LPS-induced osteoclast formation at 10 uM after 4 days by TRAP+ staining based light microscopy; assay type: functional, cell-based
[8] = biological target: T2, Tumor necrosis factor ligand superfamily member 11 (Mus musculus); details: BMM, 10 uM; remark: listed apart in the source
[9] = tested on: Mus musculus; test: Antiosteoclast activity in mouse assessed as reduction of LPS-induced osteoclast formation in calvarial bone at 5 mg/kg, ip administered daily with LPS challenge after first day of compound dosing measured 6 days after LPS injection; assay type: functional, organism-based
Method in brief: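 Six-week-old male mice, three groups, received compound at 5 mg/kg ip daily or vehicle (corn oil/DMSO 9:1). After one day, LPS (5 mg/kg) or PBS was injected subcutaneously over the calvaria. Mice were killed 6 days post-LPS. Whole calvariae were fixed in 4% paraformaldehyde and TRAP-stained, and TRAP⁺ area was quantified by image analysis.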

Row | SMILES | pIC50 [1] | Activity [2] | inhibition [3] | inhibition [4] | inhibition [5] | inhibition [6] | Activity [7] | inhibition [8] | Activity [9]
1 | N/C(=N\O)c1ccc(OCCCCC(=O)Nc2ccc3oc(Nc4ccccc4)nc3c2)cc1 | 5.39 | – | – | – | – | – | – | – | –
2 | CCc1ccc(Nc2nc3cc(NC(=O)CCCCOc4ccc(/C(N)=N/O)cc4)ccc3o2)cc1 | 5.76 | Non-toxic | Active | Active | Active | inactive | Active | Active | Active
3 | COc1ccc(Nc2nc3cc(NC(=O)CCCCOc4ccc(/C(N)=N/O)cc4)ccc3o2)cc1 | 5.31 | – | – | – | – | – | – | – | –
